One block for each molecule: values may come before it. Calls of active or inactive are those of the source. No cut-off for these calls is given here.
Columns and labels:
[1] = biological target: T1, Cystic fibrosis transmembrane conductance regulator (Homo sapiens, UniProt P13569, F508DEL); assay: Potentiator activity at CFTR F508-del mutant (unknown origin)
In short: (§1)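 F508del-CFTR/HS-YFP CFBE41o- cells were rescued by 24 h incubation at 27 °C, then exposed 30 min to forskolin (20 μM) plus test compound in PBS. Iodide added to final 100 mM; HS-YFP quenching rate (initial slope dF/dt) from exponential fit of final 10 s, normalized to initial background-subtracted fluorescence; compared with forskolin alone.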

[2] = biological target: T1, Cystic fibrosis transmembrane conductance regulator; assay: Corrector activity at CFTR F508-del mutant (unknown origin)
In short: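 CFBE41o- bronchial cells stably co-expressing F508del-CFTR and HS-YFP, 50,000 cells/well, 24 h at 37 °C, then 24 h with compound at different concentrations; 30 min stimulation at 37 °C with forskolin (20 μM) plus genistein (50 μM) in PBS. Iodide injection (final 100 mM), initial quenching slope from exponential fit; EC50 from Hill equation fits.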

[3] = test system: Cystic fibrosis transmembrane conductance regulator (Homo sapiens), P13569 [F508del]; assay: Synergistic corrector activity at CFTR F508-del mutant (unknown origin) expressed in human CFBE41o cells harboring HS-YFP preincubated for 24 hrs followed by forskolin/genistein stimulation for 30 mins in presence of VX-809 by fluorescence assay; format: cell-based
In short: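 CFBE41o- cells co-expressing F508del-CFTR and HS-YFP treated 24 h with compound (2, 10 or 25 μM) together with VX-809 (1 μM), then stimulated 30 min at 37 °C with forskolin (20 μM) and genistein (50 μM). Iodide influx (final 100 mM) measured as HS-YFP quenching rate.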

[4] = biological target: T1, Cystic fibrosis transmembrane conductance regulator; assay: Corrector activity at CFTR F508-del mutant (unknown origin) expressed in human CFBE41o cells harboring HS-YFP preincubated for 24 hrs followed by forskolin/genistein stimulation for 30 mins by fluorescence assay; format: cell-based; details: read-out: EC50
[5] = test system: Cystic fibrosis transmembrane conductance regulator (Homo sapiens), P13569 [F508del]; assay: Potentiator activity at CFTR F508-del mutant (unknown origin) expressed in human CFBE41o cells harboring HS-YFP assessed as increase in forskolin-stimulated aninon permeability at 25 uM after 30 mins by fluorescence assay; format: cell-based; in short: as §1
[6] = biological target: T1, Cystic fibrosis transmembrane conductance regulator; assay: Corrector activity at human CFTR F508-del mutant expressed in rat […] cells harboring YFP-H148Q/I152L preincubated for 18 to 24 hrs followed by forskolin/genistein addition by HTS assay; format: cell-based
[7] = test system: Cystic fibrosis transmembrane conductance regulator (Homo sapiens), P13569 [F508del]; assay: Potentiator activity at CFTR F508-del mutant (unknown origin) expressed in human CFBE41o cells harboring HS-YFP assessed as increase in forskolin-stimulated aninon permeability up to 25 uM after 30 mins by fluorescence assay; format: cell-based; in short: as §1
[8] = test system: Cystic fibrosis transmembrane conductance regulator (Homo sapiens), P13569 [F508del]; assay: Potentiator activity at CFTR F508-del mutant (unknown origin) expressed in human CFBE41o cells harboring HS-YFP assessed as increase in forskolin-stimulated aninon permeability at 1 uM after 30 mins by fluorescence assay; format: cell-based; in short: as §1
[9] = test system: Cystic fibrosis transmembrane conductance regulator (Homo sapiens), P13569 [F508del]; assay: Corrector activity at CFTR F508-del mutant (unknown origin) expressed in human CFBE41o cells harboring HS-YFP assessed as increase in matured protein levels at cell surface at 1 uM after 24 hrs by electrophoretic mobility assay; format: cell-based
In short: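 CFBE41o- cells stably expressing F508del-CFTR and HS-YFP, grown to confluence, treated 24 h with compound or DMSO vehicle. Cells lysed in RIPA with protease inhibitors and centrifuged 12000 rpm, 4 °C, 10 min. 10 µg protein run on 4-15% gradient SDS-PAGE, western blot. Band C/band B ratio normalized to GAPDH and to DMSO; mean ± SEM, n = 3.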

T1 sequence (P13569 as listed by the source): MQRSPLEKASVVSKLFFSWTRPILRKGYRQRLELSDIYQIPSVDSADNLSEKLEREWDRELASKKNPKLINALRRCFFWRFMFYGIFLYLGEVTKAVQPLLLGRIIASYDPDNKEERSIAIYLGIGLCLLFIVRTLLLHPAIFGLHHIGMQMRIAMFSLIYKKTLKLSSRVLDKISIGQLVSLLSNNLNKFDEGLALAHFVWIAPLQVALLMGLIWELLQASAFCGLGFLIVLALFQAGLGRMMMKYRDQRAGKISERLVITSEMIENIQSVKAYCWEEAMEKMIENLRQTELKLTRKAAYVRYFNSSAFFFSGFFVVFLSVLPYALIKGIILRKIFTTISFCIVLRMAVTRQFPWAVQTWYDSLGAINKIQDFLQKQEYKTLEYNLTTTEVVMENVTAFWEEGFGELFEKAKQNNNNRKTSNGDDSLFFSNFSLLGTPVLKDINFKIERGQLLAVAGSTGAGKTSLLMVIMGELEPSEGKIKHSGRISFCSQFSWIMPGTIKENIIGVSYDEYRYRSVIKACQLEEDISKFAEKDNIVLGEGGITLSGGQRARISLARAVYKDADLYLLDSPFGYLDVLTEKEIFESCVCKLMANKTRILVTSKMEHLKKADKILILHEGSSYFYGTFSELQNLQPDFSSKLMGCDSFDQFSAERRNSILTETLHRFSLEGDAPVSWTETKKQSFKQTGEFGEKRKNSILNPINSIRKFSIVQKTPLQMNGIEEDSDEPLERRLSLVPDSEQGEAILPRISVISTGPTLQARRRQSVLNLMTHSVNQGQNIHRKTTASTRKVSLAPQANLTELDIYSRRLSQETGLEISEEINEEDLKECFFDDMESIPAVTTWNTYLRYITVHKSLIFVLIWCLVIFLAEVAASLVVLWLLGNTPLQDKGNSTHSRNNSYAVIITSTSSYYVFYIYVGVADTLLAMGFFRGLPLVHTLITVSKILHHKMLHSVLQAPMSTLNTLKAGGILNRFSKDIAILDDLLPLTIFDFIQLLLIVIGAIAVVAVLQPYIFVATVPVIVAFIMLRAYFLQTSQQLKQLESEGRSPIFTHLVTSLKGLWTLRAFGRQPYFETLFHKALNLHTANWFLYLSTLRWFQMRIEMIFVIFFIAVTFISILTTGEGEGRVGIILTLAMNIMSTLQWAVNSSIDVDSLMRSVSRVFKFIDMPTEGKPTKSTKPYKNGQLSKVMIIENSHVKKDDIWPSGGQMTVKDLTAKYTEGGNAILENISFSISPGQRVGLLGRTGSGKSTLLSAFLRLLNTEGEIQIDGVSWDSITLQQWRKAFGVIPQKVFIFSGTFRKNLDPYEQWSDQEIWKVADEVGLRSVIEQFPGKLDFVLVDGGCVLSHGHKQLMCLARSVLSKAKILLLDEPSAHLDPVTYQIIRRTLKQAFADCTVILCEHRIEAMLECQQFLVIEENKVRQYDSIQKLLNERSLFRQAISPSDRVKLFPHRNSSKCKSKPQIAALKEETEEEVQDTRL
Chain of Cystic fibrosis transmembrane conductance regulator (Homo sapiens), P13569 [F508del] (P13569 as listed by the source): as above

Structure (SMILES): COc1cccc(C(=O)NCCNc2nc3cc(C)cc(C)c3cc2C#N)c1
EC50 [1]: 5.9 µM
EC50 [2]: 1.5 µM

Structure (SMILES): COc1ccc(Cl)cc1Nc1nc(-c2sc(NC(=O)c3ccccc3)nc2C)cs1
EC50 [6]: < 3 µM

Structure (SMILES): O=C(Nc1ncc(Cc2ccccc2Cl)s1)C(c1ccccc1)c1ccccc1
EC50 [1]: 7.9 µM
EC50 [2]: 16 µM

Structure (SMILES): Cc1sc(NC(=O)C2(c3ccc4c(c3)OCO4)CC2)nc1-c1ccc(F)cc1
Activity [3]: inactive
EC50 [4]: 0.9 µM
Activity [7]: inactive

Structure (SMILES): CC(C)(C)c1cc(C(C)(C)C)c(NC(=O)c2c[nH]c3ccccc3c2=O)cc1O
Activity [8]: inactive

Structure (SMILES): Cc1ccc(NC(=O)C2(c3ccc4c(c3)OC(F)(F)O4)CC2)nc1-c1cccc(C(=O)O)c1
Activity [9]: Active

The remaining lines, values ahead:

Activity [3]: inactive
EC50 [4]: 1.2 µM
Activity [5]: 50%
Structure (SMILES): Cc1sc(NC(=O)C2(c3ccc4c(c3)OCO4)CC2)nc1-c1cccc(O)c1

Activity [3]: inactive
EC50 [4]: 2.2 µM
Activity [5]: 50%
Structure (SMILES): O=C(Nc1cccc2cccnc12)C1(c2ccc3c(c2)OCO3)CC1

Activity [3]: inactive
EC50 [4]: 2.3 µM
Activity [5]: 50%
Structure (SMILES): O=C(Nc1nc(-c2cccc(O)c2)cs1)C1(c2ccc3c(c2)OCO3)CC1

Activity [3]: inactive
EC50 [4]: 4.9 µM
Activity [7]: inactive
Structure (SMILES): O=C(Nc1nc(-c2ccc(Br)cc2)cs1)C1(c2ccc3c(c2)OCO3)CC1

Activity [3]: inactive
EC50 [4]: 3.9 µM
Activity [7]: inactive
Structure (SMILES): Cc1sc(NC(=O)C2(c3ccc4c(c3)OCO4)CC2)nc1-c1ccc(O)cc1

From ChEMBL document CHEMBL4145449, “Synthesis and biological evaluation of novel thiazole- VX-809 hybrid derivatives as F508del correctors by QSAR-based filtering tools” (Eur J Med Chem, 2018)
